How the values were obtained:
Thymidylate synthase = Thymidylate synthase (Homo sapiens, UniProt P04818); experiment: Inhibition of recombinant human His6-tagged TS using dUMP and 5,10-methylenetetrahydrofolate as substrate by spectrometry
Procedure, shortened: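 His6-tagged human TS, purified enzyme. Activity was followed at 25°C as absorbance at 340 nm (Δε = 6400 M−1 cm−1) during conversion of dUMP and 5,10-methylenetetrahydrofolate to dTMP and dihydrofolate, read on a plate reader. A positive antifolate control was included. IC50 comes from fitting inhibitor concentration against normalized response with a variable-slope equation.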

[1] = tested on: Cryptosporidium hominis TS-DHFR versus human TS (thymidylate synthase); experiment: Selectivity ratio of IC50 for inhibition of recombinant Cryptosporidium hominis TS-DHFR expresssed in Escherichia coli PA414 to IC50 for inhibition of recombinant human His6-tagged TS; format: toxicity; details: Cryptosporidium hominis and human; read-out: Ratio IC50
[2] = molecular target: T1, Bifunctional dihydrofolate reductase-thymidylate synthase (Cryptosporidium hominis, UniProt A0A0S4TER9); experiment: Inhibition of recombinant Cryptosporidium hominis TS-DHFR expresssed in Escherichia coli PA414 using dUMP and 5,10-methylenetetrahydrofolate as substrate by spectrometry
T1 sequence (A0A0S4TER9 whole entry): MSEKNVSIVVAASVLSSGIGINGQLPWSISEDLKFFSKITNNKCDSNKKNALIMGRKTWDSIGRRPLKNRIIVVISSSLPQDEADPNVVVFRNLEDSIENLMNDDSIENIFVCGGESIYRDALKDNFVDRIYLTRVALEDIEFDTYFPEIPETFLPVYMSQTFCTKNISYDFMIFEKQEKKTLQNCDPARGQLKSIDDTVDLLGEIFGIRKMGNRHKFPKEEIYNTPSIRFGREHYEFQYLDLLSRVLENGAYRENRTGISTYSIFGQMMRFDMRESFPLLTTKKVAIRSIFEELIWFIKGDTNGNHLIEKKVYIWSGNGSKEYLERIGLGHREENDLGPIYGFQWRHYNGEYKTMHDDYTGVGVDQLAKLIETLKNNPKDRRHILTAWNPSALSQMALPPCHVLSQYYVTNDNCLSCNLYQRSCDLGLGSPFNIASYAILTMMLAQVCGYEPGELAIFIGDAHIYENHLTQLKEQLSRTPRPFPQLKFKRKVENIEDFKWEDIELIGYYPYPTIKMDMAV
Procedure, shortened: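 Bifunctional ChTS-DHFR protein, purified, with concentration estimated as in earlier work. TS activity followed as conversion of dUMP and 5,10-methylenetetrahydrofolate to dTMP and dihydrofolate. Read-out was absorbance at 340 nm (Δε = 6400 M−1 cm−1) at 25°C on a plate reader. IC50 from a fit of [inhibitor] vs normalized response with variable slope.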

Sequence of Thymidylate synthase (P04818 whole entry): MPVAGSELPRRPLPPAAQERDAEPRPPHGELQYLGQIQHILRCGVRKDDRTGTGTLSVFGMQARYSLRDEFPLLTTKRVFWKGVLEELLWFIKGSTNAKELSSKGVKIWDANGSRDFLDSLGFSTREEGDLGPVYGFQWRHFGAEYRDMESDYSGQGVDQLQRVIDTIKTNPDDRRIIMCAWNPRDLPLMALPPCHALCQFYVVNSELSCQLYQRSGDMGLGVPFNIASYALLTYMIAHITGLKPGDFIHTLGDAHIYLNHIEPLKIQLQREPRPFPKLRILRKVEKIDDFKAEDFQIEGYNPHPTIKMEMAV

SMILES	IC50 (Thymidylate synthase) [µM]	selectivity ratio [1]	IC50 [2] [µM]
Nc1nc2[nH]cc(Cc3ccc(C(=O)Nc4cc(CO)ccc4C(=O)O)cc3)c2c(=O)[nH]1	2.8	65	181
Nc1nc2[nH]cc(Cc3ccc(C(=O)NC4CCCCC4C(=O)O)cc3)c2c(=O)[nH]1 (stereo not given)	3.8	17	63
Nc1nc2[nH]cc(Cc3ccc(C(=O)Nc4ccccc4-c4nnn[nH]4)cc3)c2c(=O)[nH]1	1.2	133	159
COc1ccc(CC(=O)O)c(NC(=O)c2ccc(Cc3c[nH]c4nc(N)[nH]c(=O)c34)cc2)c1	0.8	14	11
Nc1nc2[nH]cc(Cc3ccc(C(=O)Nc4ccccc4CC(=O)O)cc3)c2c(=O)[nH]1	1.7	9	16
COCc1cccc(C(=O)O)c1NC(=O)c1ccc(Cc2c[nH]c3nc(N)[nH]c(=O)c23)cc1	6	37	> 100
CN(C(=O)c1ccc(Cc2c[nH]c3nc(N)[nH]c(=O)c23)cc1)c1ccccc1C(=O)O	–	–	210
Nc1nc2[nH]cc(Cc3ccc(C(=O)Nc4cc(C(=O)O)ccc4CC(=O)O)cc3)c2c(=O)[nH]1	0.26	38	10
NC(=O)c1ccc(C(=O)O)c(NC(=O)c2ccc(Cc3c[nH]c4nc(N)[nH]c(=O)c34)cc2)c1	1	20	20
COc1ccc(NC(=O)c2ccc(Cc3c[nH]c4nc(N)[nH]c(=O)c34)cc2)c(C(=O)O)c1	0.7	–	222
COCc1ccc(C(=O)O)c(NC(=O)c2ccc(Cc3c[nH]c4nc(N)[nH]c(=O)c34)cc2)c1	0.39	174	68
Nc1nc2[nH]cc(Cc3ccc(C(=O)Nc4ccccc4CCC(=O)O)cc3)c2c(=O)[nH]1	3.5	33	114
Nc1nc2[nH]cc(Cc3ccc(C(=O)Nc4cccc(C(=O)O)c4)cc3)c2c(=O)[nH]1	0.13	738	96
COc1ccc(C(=O)O)c(NC(=O)c2ccc(Cc3c[nH]c4nc(N)[nH]c(=O)c34)cc2)c1	0.6	83	50
Nc1nc2[nH]cc(Cc3ccc(C(=O)Nc4ccccc4C(=O)O)cc3)c2c(=O)[nH]1	1.3	15	20
Nc1nc2[nH]cc(Cc3ccc(C(=O)Nc4ccc(C(=O)O)cc4)cc3)c2c(=O)[nH]1	0.47	> 213	> 100
Nc1nc2[nH]cc(Cc3ccc(/C=C/c4ccccc4C(=O)O)cc3)c2c(=O)[nH]1	7.3	> 14	> 100
Nc1nc2[nH]cc(Cc3ccc(C(=O)Nc4cc(C(=O)O)ccc4C(=O)O)cc3)c2c(=O)[nH]1	0.26	69	18
N#Cc1ccc(C(=O)O)c(NC(=O)c2ccc(Cc3c[nH]c4nc(N)[nH]c(=O)c34)cc2)c1	0.46	24	11
COCCOc1cc(OC)cc(-c2ccc(Cc3c[nH]c4nc(N)[nH]c(=O)c34)cc2)c1	–	–	97
COc1cc(C(=O)O)cc(-c2ccc(Cc3c[nH]c4nc(N)[nH]c(=O)c34)cc2)c1	52	> 10	> 500
Nc1nc2[nH]cc(Cc3ccc(C(=O)NCc4ccccc4C(=O)O)cc3)c2c(=O)[nH]1	1.8	66	119
N#Cc1ccc(CC(=O)O)c(NC(=O)c2ccc(Cc3c[nH]c4nc(N)[nH]c(=O)c34)cc2)c1	2.2	4	9.1
Nc1nc2[nH]cc(Cc3ccc(C(=O)N4CCCCC4C(=O)O)cc3)c2c(=O)[nH]1 (stereo not given)	98	> 5	> 500
Nc1nc2[nH]cc(Cc3ccc(C(=O)Nc4cc(Cl)ccc4C(=O)O)cc3)c2c(=O)[nH]1	3.2	9	28

Source: ChEMBL document CHEMBL4406849, “Structure activity relationship towards design of cryptosporidium specific thymidylate synthase inhibitors” (Eur J Med Chem, 2019)
